HUVEC prolif 384 = blocks proliferation of human endothelial cells. HUVEC proliferation, CellTiter-Glo luminescence, 72 h; hits give low values. AID 648. viability, % at 10 µM (by protocol). 86,000 tested, 1.1% active;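 active = viability at or below 30%; inactive = viability above 30%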
PTEN del growth = PTEN-deleted cell growth suppression. HCT116 PTEN-null viability, CellTiter-Glo, 60 h; hits give low values. viability, % at 10 µM. 140,000 tested, 1.2% active. AID 827;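 active = viability at or below a set limit, 4 SD under the median of all tested compounds, cut at about 3.7% in these data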;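 note: PTEN knockout HCT116 line with beta catenin targeted HCT116 as companion control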
Fibroblast inh = blocks proliferation of human lung fibroblasts; LL 47 human lung fibroblast viability, ATP luminescence; hits give low values; viability, % at 10 µM; 85,000 tested, 1.1% active;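 active = viability at or below 50% in the single dose screen; inactive = viability above 50%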;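 note: compound exposure lasted 72 h before the ATP readout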
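Signal: luminescent ATP detection, CellTiter-Glo; assay system: LL 47 human lung fibroblasts; input: 1,150 cells/well; incubation: overnight cell rest, 72 h compound treatment at 37 °C; measure: % viability versus median cells-only luminescence; medium: IMEM growth medium with 15% fetal bovine serum; dosing: compound addition at 0.1% DMSO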
H69AR inhibit = growth inhibitors of human H69AR lung tumor cells. 85,000 tested, 6% active. viability, % at 10 µM. H69AR lung tumor viability, ATP luminescence, 72 h; hits give low values. AID 598;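 active = viability at or below 40%; inactive = viability above 40%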;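 note: multidrug resistant small cell line overexpressing MRP-1 efflux transporter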
HCT116 bCat-KO = beta-catenin-lacking colon tumor cell growth suppression; HCT116 beta-catenin knockout viability, CellTiter-Glo, 60 h; hits give low values; viability, % at 10 µM; 140,000 tested, 1.5% active; AID 818;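 active = viability at or under a set limit, the compound median less 4 SD, cut at about 6% in these data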
Phagocyt inh = blocks phagocytosis by macrophages; AID 1029; J774A.1 macrophage IgG-bead phagocytosis, imaging; inhibition, % at 5 µM; 110,000 tested, 0.07% active;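 active = inhibition above the mean of the plate negative controls plus 5 SD, cut at about 13% in these data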;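 note: phagocytic index as fraction of beads internalized from green versus red external bead signal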
Numbers stand for hits; . = inactive; / = no result given. The entries come from a sample that favours hits as a whole.

SMILES	HUVEC prolif 384	PTEN del growth	Fibroblast inh	H69AR inhibit	HCT116 bCat-KO	Phagocyt inh
C/C(CCc1ccc2c(c1)OCO2)=N\N=C1\NC(=O)CC(C(=O)Nc2ccc(Cl)cc2)S1 (centres undefined)	/	.	/	/	.	/
COc1ccc(-c2nc(N)ncc2-c2csc(C)n2)c(O)c1	.	.	.	.	.	.
C=CCn1cnc2c(c1=O)c1nc3ccccc3nc1n2-c1ccc(Cl)cc1	.	/	.	.	/	/
CC(C)(C)n1nnnc1CN(Cc1ccco1)Cc1cc2cc3c(cc2[nH]c1=O)OCO3	.	.	.	35.4	.	.
O=C(CC1NC(=O)NC1=O)Nc1ccc(Cl)cc1 (centres undefined)	.	.	.	.	.	.
COc1ccc(Nc2nc(N3CCCC3)nc3ccccc23)c(OC)c1	.	1.4	.	2.1	1.4	.
CCCCn1nnnc1NCc1ccc(C)s1	.	.	.	.	.	/
CCOc1ccc(CSC(CC(=O)O)C(=O)O)cc1 (centres undefined)	.	.	.	.	.	.
Cc1nn(C(=O)N2CCOCC2)c(C)c1C	.	0.9	.	.	0.9	/
CC(C)(C)c1cc(=O)n(-c2ccccc2)[nH]1	/	.	/	/	.	.
CCSC1=NC2(CCCCC2)Nc2sc3c(c21)CCCC3	.	.	.	2.2	.	.
COc1cc(-c2nc3ccccn3c2/N=C/c2ccccc2)ccc1O	/	.	/	/	.	/
COc1ccc(NC(=O)c2oc3ccccc3c2NC(=O)COc2ccccc2OC)c(OC)c1	7.2	.	.	19	.	/
CC(=O)Nc1ccccc1NC(=O)CN(C)S(=O)(=O)c1ccc(C)cc1	.	.	.	.	.	.
O=C(c1cc2ccccc2oc1=O)N(Cc1ccc2c(c1)OCO2)Cc1ccco1	.	.	.	.	.	.
CCCCOc1ccccc1NC(=O)Cn1c(-c2nonc2N)nc2ccccc21	/	1.6	/	/	1.8	.
CC(C)(C)c1ccc(S(=O)(=O)N(CCCN2CCOCC2)Cc2cccs2)cc1	/	.	/	/	.	.
O=c1[nH]c2cc3c(cc2cc1CN(CC1CCCO1)S(=O)(=O)c1ccc(Cl)cc1)OCCO3 (centres undefined)	.	.	.	12	.	.
O=C(COC(=O)CCc1nc2ccccc2c(=O)[nH]1)NC(=O)NC1CCCC1	/	.	/	/	.	/
CCn1cc(C(=O)NCc2ccc3c(c2)OCO3)c(=O)c2cc(F)c(N3CCN(C(=O)c4ccco4)CC3)cc21	16	.	.	0.1	.	.
Cc1onc(-c2c(F)cccc2Cl)c1C(=O)N1CCc2ccccc21	.	.	.	30	.	.
Cc1[nH]c2ccccc2c1CN1CCc2ccccc2C1	.	2.7	.	35	2.2	.
COc1ccc(-c2nc(Cn3c(SCc4ccccc4F)nc4ccncc43)c(C)o2)cc1	.	.	40	14	.	.
CC(=O)N1c2ccccc2N(Cc2ccc(C)cc2C)C(=O)C1(C)C	.	.	46	23	.	.
O=C(COc1ccccc1)n1nc(-c2ccc(Cl)cc2)nc1NCc1ccco1	.	.	.	11.9	.	/
SMILES	HUVEC prolif 384	PTEN del growth	Fibroblast inh	H69AR inhibit	HCT116 bCat-KO	Phagocyt inh
CCOC(=O)CSc1nc2cc(OCC)ccc2cc1C#N	.	.	.	31	.	.
CC(C)Cc1nnc(NC(=O)CCC(=O)N2CCN(c3ccccn3)CC2)s1	.	.	.	.	.	.
Oc1cccc2ccc[n+](CC(O)Cn3c4ccccc4c4ccccc43)c12 (centres undefined)	/	.	/	/	.	.
FC(F)(F)c1nnc2ccc(N3CCOCC3)nn12	.	.	.	.	.	.
Cc1sc(NC(=O)C(C)C)c(C(=O)Nc2ccccc2)c1C	/	.	/	/	.	/
CN(C)Cc1nc2c(c(=O)[nH]1)C1(CCCCC1)Cc1ccccc1-2	.	.	.	7.2	.	.
O=C1CCSc2ccc(Cl)cc2N1Cc1ccc(Cl)cc1	/	.	/	/	.	.
CC(=O)Nc1c(C(=O)C2CC2)oc2ccccc12	.	.	.	.	.	.
O=C(/C=C/c1ccccc1Cl)c1cccnc1	21	.	.	1.2	.	.
CCOC(=O)N1CCN(c2c(NCc3cccs3)c(=O)c2=O)CC1	.	.	.	31.0	.	/
O=c1[nH]c2cc3c(cc2cc1C(c1nnnn1Cc1ccccc1)N1CCCCCC1)OCCO3 (centres undefined)	.	.	29.8	2.1	.	.
COc1cc2c(cc1OC)CN(C(C)C(=O)N1CCc3ccccc31)CC2 (centres undefined)	.	.	.	18.3	.	.
c1ccc(Nc2nc(-c3ccccn3)cs2)cc1	.	.	.	37	.	.
CCCCCCCC(=O)Nc1ccc(C(=O)N/N=C/c2cccc([N+](=O)[O-])c2)cc1	/	1.7	/	/	1.5	.
Cc1c(C(=O)Nc2ccc3c(c2)OCO3)sc2ncn(CC(=O)N3CC(C)CC(C)C3)c(=O)c12 (centres undefined)	.	.	.	.	.	.
O=C(Cn1nc(C(F)(F)F)c2c1CCCC2)NCc1ccco1	.	.	.	.	.	.
N#Cc1nc(-c2ccc(OCc3ccccc3)cc2)oc1N1CCC(C(N)=O)CC1	28.6	.	.	37.0	.	.
Cc1ccc(-c2csc(NC(=O)CSc3ncn(-c4ccccc4)n3)n2)cc1	.	.	.	.	.	/
O=C(C1CCCN(S(=O)(=O)c2cccc3cccnc23)C1)N1CCN(c2ccc(F)cc2)CC1 (centres undefined)	.	.	.	.	.	.
O=C(Nc1cccc(F)c1)c1c(F)c(F)c(F)c(F)c1F	.	.	.	.	.	.
COc1ccc(C(=O)Nc2nc(-c3cccs3)cs2)cc1	.	.	.	.	.	.
CCc1nc(SCC(=O)Nc2nccs2)c2oc3ccccc3c2n1	.	.	.	13	.	.
Cc1nn(CCC(=O)NNC(=S)NCC(C)C)c(C)c1Br	/	.	/	/	.	.
CCCc1nc2ccccc2c(C(=O)OCC(=O)Nc2ccc(S(=O)(=O)N3CCOCC3)cc2)c1CC	.	.	.	5.8	.	.
CC(=O)NC1=C(C#N)C(c2ccccc2)c2c(ccc3ccccc23)O1 (centres undefined)	/	.	/	/	.	.
O=c1c(Cl)c(N/N=C/c2ccc(Cl)cc2)cnn1-c1ccccc1	/	.	/	/	.	.
CCCn1c(C)cc(=O)c2cc(NC(=O)c3cnccn3)ccc21	.	.	.	7.2	.	.
COc1cc(NC(=O)c2cc(-c3cccs3)on2)cc(OC)c1OC	.	.	.	22.7	.	.
CCCCCc1nc2ccccc2c(=O)n1NC(=O)c1c(O)c2cccc3c2n(c1=O)CCC3	.	/	.	27.3	/	/
COc1ccc(CCn2c(-c3cc([N+](=O)[O-])cc([N+](=O)[O-])c3)nc3nc4ccccc4nc32)cc1OC	/	.	/	/	.	.

Bioassay records from PubChem.
